Measured values taken from ChEMBL document CHEMBL5325427.
Converted amounts (≈) assume the structure as drawn. The source made the active and inactive calls. No cut-off for these calls is given here.

What was measured:
[1] = Toxicity in Balb/c mouse assessed as effect on body weight loss at 12.5 to 25 mg/kg, ip administered as multiple dose measured upto 15 days; assay type: organism-based; conditions: in vivo, 360 h, dose 12.5-25 mg/kg, time < 15 day
Procedure, shortened: (§1)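 Female Balb/c mice were randomised to vehicle (0.5% DMSO in PBS) or 12.5 or 25 mg/kg intraperitoneally daily for 14 days, then followed 12 days after treatment. Body weight, haematology and blood chemistry were compared with vehicle controls; n = 3–5.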

[2] = Toxicity in Balb/c mouse assessed as effect on urea at 12.5 to 25 mg/kg; assay type: organism-based; conditions: in vivo, dose 12.5-25 mg/kg; procedure, shortened: as §1
[3] = Permeability of the compound across apical to basolateral side in human Caco-2 cells at pH 6.5 to 7.4; assay type: ADME, cell-based; conditions: Caco-2, pH 6.5, read-out: permeability
Procedure, shortened: (§2)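 Caco-2 cells (0.5 × 10^6/well) were grown 7 days on collagen-coated transwell filters. Compound was dosed at 50, 75 and 100 μM input in 1% DMSO/HBSS, apical pH 6.5 and basolateral pH 7.4. Samples were taken every 30 min for 2 h in duplicate and quantified by LC/MS/MS. Papp was calculated from receiver concentration, time, area and mid-point donor and receiver concentrations. Monolayer integrity required fluorescein Papp below 1.5 × 10−6 cm/s.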

[4] = Toxicity in Balb/c mouse assessed as histological changes in spleen by measuring toxicity score at 12.5 to 25 mg/kg by H and E staining based analysis; assay type: organism-based; conditions: in vivo, dose 12.5-25 mg/kg
[5] = target: Replicase polyprotein 1ab (Severe acute respiratory syndrome coronavirus 2) (UniProt P0DTD1); assay: Inhibition of SARS-CoV-2 3CLpro at 10 ug/ml preincubated with enzyme for 30 mins followed by substrate addition and measured after 4 hrs by fluorescence based analysis; conditions: dose 10.0 µg/ml, time 4.5 hrs
Procedure, shortened: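 Recombinant SARS-CoV-2 3CLpro (1.5 ng/μl) was pre-incubated with compound 30 min at RT. Fluorogenic substrate was added to a final 40 μM and incubated 4 h at RT. Fluorescence was read at Ex 360/Em 460 nm. Wells were run in triplicate and blank was subtracted.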

[6] = Stability in human microsomes assessed as compound remaining at 1 uM measured after 60 mins in absence of NADPH by LC-MS-MS analysis; assay type: ADME, Microsome; conditions: read-out: Stability
Procedure, shortened: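 Compound was incubated in liver microsomes without NADPH. Percent remaining was measured after 60 min.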

[7] = Toxicity in Balb/c mouse assessed as reduction in platelet population at 25 mg/kg; assay type: organism-based; conditions: in vivo
[8] = Toxicity in Balb/c mouse assessed as effect on gamma GT at 12.5 to 25 mg/kg; assay type: organism-based; conditions: in vivo, dose 12.5-25 mg/kg; procedure, shortened: as §1
[9] = target: Replicase polyprotein 1ab (Severe acute respiratory syndrome coronavirus 2, UniProt P0DTD1); assay: Inhibition of recombinant SARS CoV-2 PL protease assessed as deubiquitination activity using ubiquitinated fluorogenic as substrate incubated for 2 hrs followed by substrate addition for 1 hr by synergy TM HTX microplate reader analysis
SARS-CoV-2 [10] = assay: Antiviral activity against SARS- CoV-2 infected in Vero E6 cells assessed as viral replication pretreated with cells for 24 hrs followed by viral infection for 1 hr and measured after 1 hr by plaque assay relative to control; assay type: functional, Severe acute respiratory syndrome coronavirus 2; conditions: time 26 hrs
[11] = Toxicity in Balb/c mouse assessed as change in histological variation in heart at 12.5 to 25 mg/kg by H and E staining based analysis; assay type: organism-based; conditions: in vivo, dose 12.5-25 mg/kg
Procedure, shortened: (§3)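 After the 14-day daily intraperitoneal dosing (12.5 or 25 mg/kg, female Balb/c), liver, kidney, spleen, heart and lung were fixed 24 h in 10% neutral-buffered formalin and paraffin-embedded. Sections of 4 μm were stained with H&E. Lesions were scored nil 0, mild 1, moderate 2, severe 3.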

[12] = Toxicity in Balb/c mouse assessed as effect on albumin at 12.5 to 25 mg/kg; assay type: organism-based; conditions: in vivo, dose 12.5-25 mg/kg; procedure, shortened: as §1
[13] = Permeability of the compound across apical to basolateral side in human Caco-2 cells assessed as drug recovery at pH 6.5 to 7.4; assay type: ADME, cell-based; conditions: Caco-2, pH 6.5, read-out: Drug recovery; procedure, shortened: as §2
SARS-CoV-2 [14] = assay: Antiviral activity against SARS CoV-2 infected in human Caco-2 cells assessed as reduction in IL-6 expression at 20 ug/ml preincubated with cells for 24 hrs followed by viral infection and measured after 3 to 12 hrs by real-time PCR assay; assay type: functional, organism-based; conditions: Severe acute respiratory syndrome coronavirus 2, dose 20.0 µg/ml, time lower 27.0 hrs, time upper […]
SARS-CoV-2 [15] = assay: Antiviral activity against SARS CoV-2 infected in human Caco-2 cells assessed as reduction in OAS1 expression at 20 ug/ml preincubated with cells for 24 hrs followed by viral infection and measured after 3 to 12 hrs by real-time PCR assay; assay type: functional, organism-based; conditions: Severe acute respiratory syndrome coronavirus 2, dose 20.0 µg/ml, time lower 27.0 hrs, time upper […]
SARS-CoV-2 [16] = assay: Antiviral activity against SARS- CoV-2 infected in Vero E6 cells assessed as viral adsorption pretreated with cells for 24 hrs followed by viral infection and measured after 1 hr by crystal violet staining based analysis relative to control; assay type: functional, Severe acute respiratory syndrome coronavirus 2; conditions: time 25 hrs
[17] = Selectivity index, ratio of CC50 for African green monkey Vero E6 cells to IC50 for antiviral activity against MERS-CoV NRCE-HKU270 infected in Vero E6 cells; assay type: toxicity, cell-based, Vero C1008; conditions: read-out: Ratio CC50/IC50
[18] = Toxicity in Balb/c mouse assessed as histological changes in liver by measuring toxicity score at 25 mg/kg by H and E staining based analysis; assay type: organism-based; conditions: in vivo; procedure, shortened: as §3
[19] = Toxicity in Balb/c mouse assessed as effect on ALP at 12.5 to 25 mg/kg; assay type: organism-based; conditions: in vivo, dose 12.5-25 mg/kg; procedure, shortened: as §1
[20] = Selectivity index, ratio of CC50 for African green monkey Vero E6 cells to IC50 for antiviral activity against SARS-CoV-2 NRC-03-nhCoV infected in african green monkey Vero E6 cells; assay type: toxicity, cell-based, Vero C1008; conditions: read-out: Ratio CC50/IC50
[21] = Toxicity in Balb/c mouse assessed as histological changes in kidney by measuring toxicity score at 12.5 to 25 mg/kg by H and E staining based analysis; assay type: organism-based; conditions: in vivo, dose 12.5-25 mg/kg; procedure, shortened: as §3
[22] = Toxicity in Balb/c mouse assessed as histological changes in liver by measuring toxicity score at 12.5 mg/kg by H and E staining based analysis; assay type: organism-based; conditions: in vivo; procedure, shortened: as §3
[23] = Toxicity in Balb/c mouse assessed as effect on AST at 12.5 to 25 mg/kg; assay type: organism-based; conditions: in vivo, dose 12.5-25 mg/kg; procedure, shortened: as §1
[24] = Stability in human liver microsomes assessed as half life at 1 uM in presence of NADPH by LC-MS-MS analysis; assay type: ADME, Microsome
[25] = Toxicity in Balb/c mouse assessed as change in histological variation in lung at 12.5 to 25 mg/kg by H and E staining based analysis; assay type: organism-based; conditions: in vivo, dose 12.5-25 mg/kg; procedure, shortened: as §3
[26] = tested on: Middle East respiratory syndrome-related coronavirus; assay: Antiviral activity against MERS-CoV NRCE-HKU270 infected in Vero E6 cells assessed as inhibition of viral growth; assay type: functional, organism-based; conditions: NRCE-HKU270, Vero C1008
SARS-CoV-2 [27] = assay: Antiviral activity against SARS CoV-2 HCoV-19/Egypt/NRC-1/2020 infected in human Caco-2 cells assessed as reduction in viral ORFb1 RNA expression at 20 ug/ml pre-infected with virus for 1 hr followed by cell addition for 1 hr and measured after 1 to 12 hrs by RT-PCR analysis; assay type: functional, organism-based; conditions: Severe acute respiratory syndrome coronavirus 2, dose 20.0 µg/ml, time 3-14 hrs
[28] = Toxicity in Balb/c mouse assessed as effect on total protein at 12.5 to 25 mg/kg; assay type: organism-based; conditions: in vivo, dose 12.5-25 mg/kg; procedure, shortened: as §1

Question: Which Activity [1] does the source give for `COc1ccc2[nH]c3c(c2c1)C[C@]1(OC)CC[C@H]2c4[nH]c5ccccc5c4CCN2[C@@H]1C3` here?
Answer: Non-Toxic

Question: What about the Activity [2] of the same molecule?
Answer: Non-Toxic

Question: And the Papp A→B [3]?
Answer: 5.9 ×10⁻⁶ cm/s

Question: And the Activity [4]?
Answer: 0

Question: What about the inhibition [5] of the same molecule?
Answer: inactive

Question: What about the remaining at 1 h, 1 µM [6] of the same molecule?
Answer: 102%

Question: What about the Activity [7] of the same molecule?
Answer: Non-Toxic

Question: What about the Activity [8] of the same molecule?
Answer: Non-Toxic

Question: What about the IC50 [9] of the same molecule?
Answer: 386 µM

Question: What about the Activity (SARS-CoV-2 [10]) of the same molecule?
Answer: 8.5%

Question: What about the Activity [11] of the same molecule?
Answer: Non-Toxic

Question: And the Activity [12]?
Answer: Non-Toxic

Question: What about the recovery [13] of the same molecule?
Answer: 77%

Question: And the Activity (SARS-CoV-2 [14])?
Answer: Active

Question: What about the Activity (SARS-CoV-2 [15]) of the same molecule?
Answer: Active

Question: What about the Activity (SARS-CoV-2 [16]) of the same molecule?
Answer: 2.5%

Question: What about the selectivity ratio [17] of the same molecule?
Answer: 8.96

Question: And the Activity [18]?
Answer: 0

Question: And the Activity [19]?
Answer: Non-Toxic

Question: And the selectivity ratio [20]?
Answer: 4.6

Question: What about the Activity [21] of the same molecule?
Answer: 0

Question: And the Activity [22]?
Answer: 0

Question: And the Activity [23]?
Answer: Non-Toxic

Question: What about the t1/2 [24] of the same molecule?
Answer: > 1 h

Question: What about the Activity [25] of the same molecule?
Answer: Non-Toxic

Question: And the IC50 [26]?
Answer: 6.21 µg/mL (≈ 14.5 µM)

Question: What about the Activity (SARS-CoV-2 [27]) of the same molecule?
Answer: Active

Question: What about the Activity [28] of the same molecule?
Answer: Non-Toxic
